From ChEMBL document CHEMBL4257504, “Tricyclic xanthine derivatives containing a basic substituent: adenosine receptor affinity and drug-related properties” (Medchemcomm, 2018) come the findings set out here.

Data set [1] can be described thus: Drug level in human liver microsomes treated with 2-(4-(2-(1,3-Dibutyl-2,4-dioxo-1,2,3,4,7,8-hexahydropyrimido[2,1-f]purin-9(6H)-yl)ethyl)phenoxy)-N-(3-(diethylamino)propyl)-acetamide at 50 uM preincubated for 5 mins followed by addition of NADPH regenerating system and measured after 120 mins by UPLC/MS analysis. Format: ADME, microsome. The note with it: 2 h. The gist of the method: (§1)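 Incubations use pooled human (adult male and female) or rat liver microsomes at 1 mg/ml in 0.1 M Tris-HCl pH 7.4 with compound at 50 μM. After 5 min preincubation at 37 °C, an NADPH regenerating system is added to start the reaction. Cold methanol stops it at 120 min; samples are centrifuged and the supernatant analysed by UPLC/MS.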

Data set [2] in a line: Drug level in rat liver microsomes treated with 2-(4-(2-(1,3-Dibutyl-2,4-dioxo-1,2,3,4,7,8-hexahydropyrimido[2,1-f]purin-9(6H)-yl)ethyl)phenoxy)-N-(3-(diethylamino)propyl)-acetamide at 50 uM preincubated for 5 mins followed by addition of NADPH regenerating system and measured after 120 mins by UPLC/MS analysis. It counts as ADME, microsome. The note with it: 2 h. In a few lines:
as §1

In the next data set the target is T1, Adenosine receptor A1 (Rattus norvegicus, UniProt P25099).
T1 sequence (P25099 whole entry): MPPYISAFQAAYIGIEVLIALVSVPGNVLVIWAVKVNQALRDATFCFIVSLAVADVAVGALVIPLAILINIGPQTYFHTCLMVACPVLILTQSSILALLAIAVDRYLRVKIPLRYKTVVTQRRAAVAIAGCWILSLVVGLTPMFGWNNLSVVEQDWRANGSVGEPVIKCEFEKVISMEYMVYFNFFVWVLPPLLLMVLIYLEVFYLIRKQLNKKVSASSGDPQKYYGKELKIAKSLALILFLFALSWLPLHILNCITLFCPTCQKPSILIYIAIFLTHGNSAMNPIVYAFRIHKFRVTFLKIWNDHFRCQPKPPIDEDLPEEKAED
Nature of the data set: Displacement of [3H]CCPA from adenosine A1 receptor in rat brain cortical membranes. It counts as cell membranes. The gist of the method: (§2)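 Membrane radioligand binding: A1 in rat brain cortical membranes and A2A in rat brain striatal membranes, with human A1 and A2A in recombinant CHO cell membranes. Radioligands are [3H]CCPA for A1 and [3H]MSX-2 for A2A. Full concentration-inhibition curves use six to ten concentrations spanning three orders of magnitude, with at least three independent experiments.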

The target of a further data set is Adenosine receptor A2a (Rattus norvegicus, UniProt P30543). As to the kind of experiment: Displacement of [3H]MSX-2 from adenosine A2A receptor in rat brain striatal membranes. Format: cell membranes, Striatum, Membrane. The gist of the method: as §2
The target of data set [3] is Adenosine receptor A2a (Rattus norvegicus) (UniProt P30543). Nature of the data set: Displacement of [3H]MSX-2 from adenosine A2A receptor in rat brain striatal membranes at 1 uM relative to control. Format: cell membranes. The note with it: Striatum, Membrane.
Data set [4] deals with T2, Adenosine receptor A2b (Homo sapiens, UniProt P29275).
T2 sequence (P29275 whole entry): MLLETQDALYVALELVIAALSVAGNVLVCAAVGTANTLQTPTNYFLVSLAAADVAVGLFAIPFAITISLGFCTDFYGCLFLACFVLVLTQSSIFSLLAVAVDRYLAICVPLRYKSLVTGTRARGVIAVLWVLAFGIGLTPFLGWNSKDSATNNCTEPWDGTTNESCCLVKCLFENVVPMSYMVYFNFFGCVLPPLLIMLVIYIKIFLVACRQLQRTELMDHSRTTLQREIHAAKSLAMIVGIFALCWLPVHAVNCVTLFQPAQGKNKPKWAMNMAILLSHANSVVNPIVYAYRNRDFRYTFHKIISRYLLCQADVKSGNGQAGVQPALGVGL
Nature of the data set: […] from human adenosine A2B receptor expressed in CHO cell membranes. The note with it: in the assay text read “[3H]PSB-603” for “[3H]PSB-602”. The gist of the method:
(§3)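 Membranes from CHO cells recombinantly expressing human A2B or A3 receptor. Radioligands are [3H]PSB-603 for A2B and [3H]PSB-11 for A3. Competition curves use six to ten test-compound concentrations spanning three orders of magnitude, with at least three independent experiments.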

The target in data set [5] is T3, Adenosine receptor A3 (Homo sapiens, UniProt P0DMS8).
T3 sequence (P0DMS8 whole entry): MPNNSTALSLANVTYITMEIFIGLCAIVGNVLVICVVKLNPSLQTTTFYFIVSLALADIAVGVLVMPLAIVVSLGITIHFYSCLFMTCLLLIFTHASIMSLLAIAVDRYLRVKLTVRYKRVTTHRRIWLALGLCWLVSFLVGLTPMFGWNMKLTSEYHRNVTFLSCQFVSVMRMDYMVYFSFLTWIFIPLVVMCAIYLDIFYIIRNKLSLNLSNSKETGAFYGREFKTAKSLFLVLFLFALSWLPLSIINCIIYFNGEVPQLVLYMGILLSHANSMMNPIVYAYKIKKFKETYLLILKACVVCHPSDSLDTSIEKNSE
Nature of the data set: Displacement of [3H]PSB-11 from human adenosine A3 receptor expressed in CHO cell membranes. The gist of the method:
as §3

Data set [6] addresses T4, Adenosine receptor A3 (Homo sapiens) (UniProt P0DMS8).
T4 sequence (whole entry): T3 sequence (P0DMS8 whole entry)
Nature of the data set: Displacement of [3H]PSB-11 from human adenosine A3 receptor expressed in CHO cell membranes at 1 uM relative to control.

Data set [7] deals with T5, Adenosine receptor A2b (Homo sapiens) (UniProt P29275).
T5 sequence (whole entry): T2 sequence (P29275 whole entry)
As to the kind of experiment: Displacement of [3H]PSB-603 from human adenosine A2B receptor expressed in CHO cell membranes at 1 uM relative to control.

Data set [8] deals with T6, Adenosine receptor A1 (Rattus norvegicus) (UniProt P25099).
T6 sequence (whole entry): T1 sequence (P25099 whole entry)
As to the kind of experiment: Displacement of [3H]CCPA from adenosine A1 receptor in rat brain cortical membranes at 1 uM relative to control. Format: cell membranes.

In another data set the target is Cytochrome P450 3A4 (Homo sapiens, UniProt P08684). As to the kind of experiment: Inhibition of recombinant human CYP3A4 by bioluminescence method. Format: ADME.
Another data set concerns HEK293. Nature of the data set: Cytotoxicity against HEK293 cells assessed as decrease in cell viability after 48 hrs by formazan dye-based EZ4U assay. Conditions: Homo sapiens, HEK293, 48 h; call rule not given here. The gist of the method: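 HEK-293 cells are seeded at 1 × 10^4 per well and grown 24 h to 60% confluence. Compounds (25 mM DMSO stocks) are diluted into medium at final 0.1–250 μM, with DMSO ≤1%, and left 48 h.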

Data set [9] is described as follows: Metabolic stability in human liver microsomes at 50 uM preincubated for 5 mins followed by addition of NADPH regenerating system and measured after 120 mins by UPLC/MS analysis. Conditions: 2 h. Format: ADME, microsome. The gist of the method:
as §1

Data set [10] can be described thus: Metabolic stability in rat liver microsomes at 50 uM preincubated for 5 mins followed by addition of NADPH regenerating system and measured after 120 mins by UPLC/MS analysis. It counts as ADME, microsome. The note with it: 2 h. The gist of the method: as §1
The target of data set [11] is T2, Adenosine receptor A2b. Nature of the data set: Displacement of [3H]PSB-603 from human adenosine A2B receptor expressed in CHO cell membranes.
Data set [12] is described as follows: Solubility of compound in water after over night incubation by UV spectroscopic method. Format: physicochemical. The gist of the method: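 Compound (10 mg, basic form) is suspended in 2 mL water, boiled 5 min, left overnight at 20 °C and filtered. The filtrate is diluted 10–80-fold in MeOH and read by UV in 90% MeOH/H2O. Concentration comes from seven-point standard curves (10^-3 to 10^-1 mg/mL) by linear regression, multiplied by the dilution factor.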

Data set [13] addresses T3, Adenosine receptor A3. As to the kind of experiment: Binding affinity to human adenosine A3 receptor by radioligand displacement assay. The gist of the method:
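Membranes from CHO cells recombinantly expressing human A2B or A3 receptor. Competition curves use six to ten test-compound concentrations spanning three orders of magnitude, with at least three independent experiments.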

In brackets after ≈: the same amount, converted by molar mass. A value given as a limit tells only on which side of the number the result lay.

Sequence of Adenosine receptor A2a (P30543 whole entry): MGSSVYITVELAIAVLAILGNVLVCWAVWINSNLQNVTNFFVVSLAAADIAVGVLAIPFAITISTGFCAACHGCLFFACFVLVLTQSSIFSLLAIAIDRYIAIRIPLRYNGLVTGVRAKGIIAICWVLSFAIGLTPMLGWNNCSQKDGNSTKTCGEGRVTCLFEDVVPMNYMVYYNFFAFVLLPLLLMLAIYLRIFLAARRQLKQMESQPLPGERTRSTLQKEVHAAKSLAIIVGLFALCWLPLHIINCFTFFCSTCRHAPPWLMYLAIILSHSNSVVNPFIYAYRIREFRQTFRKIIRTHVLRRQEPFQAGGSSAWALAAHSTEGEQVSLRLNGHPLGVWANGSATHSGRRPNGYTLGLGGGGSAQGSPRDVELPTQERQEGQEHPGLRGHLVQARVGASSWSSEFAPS
Sequence of Adenosine receptor A2a (Rattus norvegicus) (P30543 whole entry): as above
Sequence of Cytochrome P450 3A4 (P08684 whole entry): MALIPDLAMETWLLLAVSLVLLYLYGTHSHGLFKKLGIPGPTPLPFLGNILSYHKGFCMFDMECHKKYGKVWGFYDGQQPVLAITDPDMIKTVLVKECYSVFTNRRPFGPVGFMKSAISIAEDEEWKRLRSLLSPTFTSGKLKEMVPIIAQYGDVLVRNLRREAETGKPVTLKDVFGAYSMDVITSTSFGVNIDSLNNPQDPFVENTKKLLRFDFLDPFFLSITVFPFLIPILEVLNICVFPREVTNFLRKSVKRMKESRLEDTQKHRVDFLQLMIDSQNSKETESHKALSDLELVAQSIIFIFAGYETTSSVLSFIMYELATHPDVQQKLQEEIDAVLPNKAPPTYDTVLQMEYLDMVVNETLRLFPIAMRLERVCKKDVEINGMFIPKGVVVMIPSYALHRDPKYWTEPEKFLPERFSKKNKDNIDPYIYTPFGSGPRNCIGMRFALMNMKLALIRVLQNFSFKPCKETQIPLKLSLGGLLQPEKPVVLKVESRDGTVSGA

For `CCCCn1c(=O)c2c(nc3n2CCCN3CCc2ccc(OCC(=O)NCCCNCC)cc2)n(CCCC)c1=O`, the Drug metabolism result in data set [1] and in data set [2] was “Metabolite_Detected” each time.
Regarding `CCCCn1c(=O)c2c(nc3n2CCCN3CCc2ccc(OCC(=O)NCc3ccc(F)cc3)cc2)n(CCCC)c1=O`, the Ki is 1010 nM at Adenosine receptor A1, > 10000 nM on Adenosine receptor A2a, > 1000 nM on Adenosine receptor A2b [4] and > 1000 nM at Adenosine receptor A3 [5]. For the same compound, the inhibition in [3] stood at 32%; in data set [6] it was 40%; in data set [7] it was 43%.
In the case of `CCCn1c(=O)c2c(nc3n2CCCN3CCc2ccc(OCC(=O)NCc3ccc(Cl)cc3)cc2)n(CCC)c1=O`, the Ki is > 10000 nM at Adenosine receptor A1, > 10000 nM at Adenosine receptor A2a, > 1000 nM at Adenosine receptor A2b [4] and 1090 nM at Adenosine receptor A3 [5]. Also, the results for the inhibition in data set [8], in [3] and in data set [7] were 18%, 24% and -4%, respectively.
Turning to `CCCCn1c(=O)c2c(nc3n2CCCN3CCc2ccc(OCC(=O)NCCN3CCCC3)cc2)n(CCCC)c1=O`, the inhibition constant (Ki) on Adenosine receptor A1 is 36.6 nM; at Adenosine receptor A2a, 455 nM; at Adenosine receptor A3 [5], 204 nM; on Adenosine receptor A2b [11], 66.3 nM. Besides, the “inhibition (INH)” value on Cytochrome P450 3A4 (human, recombinant enzyme) was “Not Active”. Also, the IC50 with HEK293 was 23.4 µM. Further, the Stability entry in [9] and in data set [10] was “Stable” each time.
On to `CCCCn1c(=O)c2c(nc3n2CCCN3CCc2ccc(OCC(=O)NCCCN(CC)CC)cc2)n(CCCC)c1=O`, for which the Ki is 24.8 nM at Adenosine receptor A1, 318 nM at Adenosine receptor A2a, 126 nM on Adenosine receptor A2b [4] and 248 nM at Adenosine receptor A3 [5]. The amount in solution in data set [12] (solubility) came to 632 µM (≈ 385 µg/mL). Moreover, the values for the IC50 at Cytochrome P450 3A4 and with HEK293 were 230 nM and 27.3 µM, respectively.
Regarding `CCCCn1c(=O)[nH]c2nc3n(c2c1=O)CCCN3CCc1ccc(OCC(=O)NCCCN(CC)CC)cc1`, in data set [2], the Drug metabolism entry was “Metabolite_Detected”.
For the compound `CCCn1c(=O)c2c(nc3n2CCCN3CCc2ccc(OCC(=O)NCc3cccc(OC)c3)cc2)n(CCC)c1=O`, the Ki was > 10000 nM at Adenosine receptor A1, > 10000 nM at Adenosine receptor A2a, > 1000 nM on Adenosine receptor A2b [4] and > 1000 nM at Adenosine receptor A3 [5]. Besides, the inhibition in [8] is 22%; in data set [3], 37%; in data set [6], 28%; in data set [7] it was 39%.
Take `CCCCn1c(=O)c2c(nc3n2CCCN3CCc2ccc(OCC(=O)NCCC(=O)O)cc2)n(CCCC)c1=O`: the Drug metabolism result in data set [1] and in [2] was “Metabolite_Detected” in each case.
With `CCCCn1c(=O)n(CCC(C)O)c(=O)c2c1nc1n2CCCN1CCc1ccc(OCC(=O)NCCCN(CC)CC)cc1` (stereo not given), the Drug metabolism result in data set [1] and in [2] was “Metabolite_Detected” in each case.
As for `CCCn1c(=O)c2[nH]c(C34CC5CC(CC3C5)C4)nc2n(CCC)c1=O` [ROLOFYLLINE], the Ki at Adenosine receptor A3 [13] was found to be 4.39 µM.
